Measured values from different studies.
Each line is one published result; the experiments were not run side by side.
Target: Serine/threonine-protein kinase SIK3 (SIK3, Homo sapiens, UniProt Q9Y2K2)

With CN1CCN(C(=O)c2ccc(NC(=O)Nc3ccc(N(C)c4ccnc(Nc5ccc(CS(C)(=O)=O)cc5)n4)cc3)cc2)CC1 the remaining binding was 86% (binding; competition with immobilised ligand; 1 µM).
The activity vs control of CC(C)S(=O)(=O)c1ccc2nccc(Nc3ccc4sc(C5CCCC5)nc4c3)c2c1 is reported as 104% (enzyme activity; inhibitor; 1 µM).
CO[C@@H]1[C@H](N(C)C(=O)c2ccccc2)C[C@H]2O[C@]1(C)n1c3ccccc3c3c4c(c5c6ccccc6n2c5c31)C(=O)NC4 gave an inhibition of 79% (enzyme activity; inhibitor; 1 µM).
CCCCC(=O)Nc1ccc(-c2ccc3ncn(CCC)c(=O)c3c2)cn1 has a remaining binding of 100% (binding; competition with immobilised ligand; 0.5 µM).
For Cc1cc(O)c(-c2ccc([C@@H](C)CN(C)C)cc2)c2c1[nH]c(=O)c1sccc12, the inhibition was -11.2% (enzyme activity; inhibitor; 0.1 µM).
The remaining signal of C1=C/COCc2cc(ccc2OCCN2CCCC2)Nc2nccc(n2)-c2cccc(c2)COC/1 is reported as 83% (cell-free assay; 0.1 µM).
With C=CC(=O)N1CCC([C@@H]2CCNc3c(C(N)=O)c(-c4ccc(Oc5ccccc5)cc4)nn32)CC1 the inhibition was 9% (enzyme activity; inhibitor; 1 µM).
Cc1ccc(NC(=O)c2ccnc(C(F)(F)F)c2)cc1-c1cc(OCCO)nc(N2CCOCC2)c1 gave a remaining binding of 86% (binding; competition with immobilised ligand; 1 µM).
For C#Cc1cc(-c2cc(Nc3nc(N[C@@H](C)c4ccc(F)cn4)ncc3Cl)n[nH]2)ccc1C=O, the inhibition was 31.1% (enzyme activity; inhibitor; 0.2 µM).
